Compound activity deposited in PubChem BioAssay by NMMLSC.
MEKK3 PB1 HTS: raises or lowers MEK5 binding to the human MEKK3 PB1 domain; Q99759; bead-based flow cytometry, Alexa488-MEK5 binding to MEKK3; actives lie on both sides; 0 = blocked by unlabeled MEK5, 100 = vehicle; binding response (% of control), % at 10 µM; 1.4% of 290,000 active; AID 1529;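 active means binding response more than 3 SD above or below the average of its plate-row segment, actives on both sides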;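 further: Alexa488 bead fluorescence after subtracting the streptavidin-only scavenger bead signal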
Target sequence (Q99759 whole entry, looked up, the tested form may be a part): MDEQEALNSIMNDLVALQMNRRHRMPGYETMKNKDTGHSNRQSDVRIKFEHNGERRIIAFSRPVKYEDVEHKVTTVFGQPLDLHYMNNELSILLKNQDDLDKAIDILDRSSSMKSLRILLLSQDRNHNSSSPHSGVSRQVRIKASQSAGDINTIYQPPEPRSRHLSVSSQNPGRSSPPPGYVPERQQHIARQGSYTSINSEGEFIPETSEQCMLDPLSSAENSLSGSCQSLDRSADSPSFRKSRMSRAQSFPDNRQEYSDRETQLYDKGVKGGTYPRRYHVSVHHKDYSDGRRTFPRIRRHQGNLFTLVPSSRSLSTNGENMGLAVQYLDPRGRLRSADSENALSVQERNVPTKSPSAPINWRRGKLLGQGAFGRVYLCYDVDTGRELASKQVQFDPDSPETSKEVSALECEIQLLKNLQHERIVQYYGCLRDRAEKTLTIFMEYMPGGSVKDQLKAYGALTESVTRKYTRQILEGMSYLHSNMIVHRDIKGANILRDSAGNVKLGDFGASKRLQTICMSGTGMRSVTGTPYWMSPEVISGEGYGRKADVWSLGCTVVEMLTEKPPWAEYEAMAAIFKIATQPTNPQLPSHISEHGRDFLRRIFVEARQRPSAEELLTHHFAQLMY
MEKK2mut PB1 HTS: signal of MEK5 binding to mutant human MEKK2 PB1 domain. bead flow cytometry, Alexa488-MEK5 binding to MEKK2 mutant. percent response, % at 10 µM. 0.35% of 290,000 active. AID 1530; in the data active means percent response above about 24%, passing the limit was not always enough
MEKK2wt PB1 HTS: raises or lowers MEK5 binding to wildtype human MEKK2 PB1 domain; 1.1% of 290,000 active; bead flow cytometry, Alexa488-MEK5 binding to MEKK2 WT; actives lie on both sides; binding response (% of control), % at 10 µM; AID 1531; in the data active means binding response below about 67% or above about 130%
Arrestin-AP2 inh: human beta-arrestin and AP2 interaction inhibition; AID 504490; 0.31% of 340,000 active; FITC-arrestin peptide / GST-AP2 beads, flow cytometry; AP2 beta2 appendage carries R879A mutation; inhibition, % at 10 µM;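 active means inhibition above a set limit, near 3 SD of compounds lacking own fluorescence, cut at about 54% in these data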;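 further: plate controls were DMSO wells for no effect and 5 µM unlabelled arrestin peptide for full effect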
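Test system: GST-tagged AP2 beta2-adaptin appendage (R879A) on 4 µm glutathione beads; also added: fluorescein-tagged arrestin peptide at 50 nM final; timing: 12 min plus 1 h, RT; signal: flow cytometry, FL1 (488/535 nm); read-out: percent drop in bead-associated FITC signal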
MEKK2wt confirm: raises or lowers MEK5 binding to wildtype human MEKK2, retest | binding response (% of control), % at 10 µM | bead flow cytometry, Alexa488-MEK5 binding to MEKK2 WT; actives lie on both sides | 2.4% of 5,900 active | shares compounds with MEKK3 PB1 HTS; in the data active means binding response below about 16% or above about 210%; inactive means in between
MEKK2mut confirm: signal of MEK5 binding to mutant human MEKK2, retest | shares compounds with MEKK3 PB1 HTS | bead flow cytometry, Alexa488-MEK5 binding to MEKK2 mutant | percent response, % at 10 µM | 2% of 5,900 active; in the data active means percent response mostly above about 71%, no sharp cut-off; inactive means mostly below about 38%;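 further: higher means compound restores mutant binding toward wildtype level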
MEKK3-MEK5 inh: confirmation of inhibitors of MEK5 binding to human MEKK3; binding response (% of control), % at 10 µM; 1.8% of 5,900 active; bead flow cytometry, Alexa488-MEK5 binding to MEKK3; hits give low values; shares compounds with MEKK3 PB1 HTS; AID 1894;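 active means binding response below 72% of control, or above a set upper limit, though filed actives all read lower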;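 further: 100% = DMSO only wells and 0% = binding blocked by excess unlabeled MEK5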
* marks the source's active call; other numbers are inactive results; . = not tested or not shown; ! = not confirmed by another sample; [ ] = dose if it differs, or a comment. This is a sample that favours compounds with a hit; in the whole collection about 2.3% have one here.

SMILES	MEKK3 PB1 HTS	MEKK2mut PB1 HTS	MEKK2wt PB1 HTS	Arrestin-AP2 inh	MEKK2wt confirm	MEKK2mut confirm	MEKK3-MEK5 inh
O=C(c1ccc(N2CC3CC(C2)c2cccc(=O)n2C3)c([N+](=O)[O-])c1)N1CCCCC1 (centres undefined)	105.0	0.0	106.0	21.1	.	.	.
CN1CC=C(/C=C/c2ccc(-c3ccccc3)cc2)CC1	110.0	10.0	167.0*	.	163.0	30.0	104.0
c1ccc(CNc2c3c(nc4ccccc24)CCC3)cc1	100.0	1.0	122.0	-1.5	.	.	.
CC(=O)OC(C)(C)/C=C/C(=O)[C@](C)(O)C1[C@H](O)C[C@@]2(C)C3CC=C4C(C[C@H](O)C(=O)C4(C)C)[C@]3(C)C(=O)C[C@]12C (some centres undefined)	.	.	.	10.3	.	.	.
O=C(N/N=C\C1C(=O)NC(=S)N(c2ccccc2)C1=O)c1ccc(O)cc1 (centres undefined)	95.0	-2.0	95.0	-8.1	.	.	.
CC[n+]1c(SC)ccc2cc(OC)ccc21	175.0*	1.0	108.0	-6.5	107.0	5.0	103.0
COc1ccc(/C=C/C2=CCN(C)CC2)cc1	94.0	-3.0	104.0	40.1	.	.	.
CCCCCCCSc1cc(OC)c(CCN(C)C)cc1OC	104.0	28.0*	147.0*	4.3	155.0	21.0	100.0
COc1ccc(NC(=O)c2cn(CCC#N)nc2-c2ccc(OC)c(OC)c2)cc1	99.0	4.0	106.0	-9.3	.	.	.
Cc1ccc(C(=O)N[C@@H](C)CN2C3=NC[C@H](Cc4ccccc4)N3C[C@H]2Cc2ccc(O)cc2)cc1Br	112.0	31.0*	168.0*	.	155.0	25.0	88.0
CC/C(=N\N1CCCCC1)c1c(O)[nH]c(=O)[nH]c1=O	106.0	1.0	109.0	3.6	.	.	.
O=C1NC(=O)C(CCc2ccncc2)(Cc2ccc([N+](=O)[O-])cc2)C(=O)N1	140.0*	0.0	107.0	3.5	100.0	2.0	100.0
CC12C(C(=O)O)C1(c1ccccc1)C2C(=O)O (centres undefined)	.	.	.	3.7	.	.	.
O=C1NC(=O)C(CCc2ccncc2)(CCc2ccncc2)C(=O)N1Cc1ccc(F)cc1	98.0	-10.0	94.0	31.4	.	.	.
COc1ccc(C(CC(=O)N2CCC3(CC2)OCCO3)NS(=O)(=O)c2ccc(C)cc2)cc1 (centres undefined)	78.0*[inhibitor]	-11.0	88.0	14.2	102.0	7.0	105.0
C=C1C(=O)O[C@@H]2C[C@@H](C)[C@@H]3C4OC4C(=O)[C@@]3(C)[C@@H](O)[C@H]12 (some centres undefined)	69.0*[inhibitor]	4.0	70.0	8.7	97.0	-5.0	101.0
CC[C@@H]1C(=O)OC[C@@H]1Cc1cncn1C	88.0	4.0	55.0*![inhibitor]	-2.1	99.0	-5.0	99.0
CCN(CC)c1ccc(CN(C)CCc2ccc(OC)c(OC)c2)cc1	115.0	24.0*	135.0*	4.4	114.0	7.0	107.0
Cc1cccc(NP(C)(=O)c2nc3c(s2)CCCC3)c1 (centres undefined)	99.0	-3.0	99.0	1.6	.	.	.
OCCNCCc1c[nH]c2ccc(OCc3ccccc3)cc12	109.0	31.0*	164.0*	7.0	167.0	30.0	108.0
O=C1N(c2ccccc2)C(c2cccnc2)N2CCCN12 (centres undefined)	76.0	-24.0	77.0	-12.9	.	.	.
OCCNc1c2c(nc3ccccc13)CCCC2	0.0*[inhibitor]	-42.0	0.0*[inhibitor]	2.0	104.0	-2.0	104.0
COc1ccc(CC2(CCc3ccncc3)C(=O)NC(=O)NC2=O)cc1	85.0	-8.0	85.0	31.5	.	.	.
CC/C(=N\N1CCN(C)CC1)c1c(O)[nH]c(=O)[nH]c1=O	140.0*	0.0	105.0	-10.4	104.0	4.0	100.0
O=C(N/N=C/c1c(O)n(CCC2=CCCCC2)c(=O)[nH]c1=O)c1ccccc1	149.0*	1.0	111.0	20.8	100.0	-1.0	104.0
CC(C)(C)C(=O)O[C@H]1CC[C@@]2(C)C(=CC(=O)C3C2CC[C@]2(C)C(=O)[C@@H](F)CC32)C1 (some centres undefined)	.	.	.	8.4	.	.	.
